Experimental findings from ChEMBL document CHEMBL1140727, “Structural diversity and plasticity associated with nucleotides targeting orotidine monophosphate decarboxylase” (J Med Chem, 2008) are described below.

Experiment [1] can be described thus: Inhibition of Methanobacterium thermoautotrophicum ODCase. Also noted: species or system Methanothermobacter thermautotrophicus.
Experiment [2] can be described thus: Inhibition of Plasmodium falciparum ODCase.
Experiment [3] can be described thus: Inhibition of human ODCase.
Experiment [4] relates to Plasmodium falciparum. The experiment is described as follows: Inhibition of Plasmodium falciparum ODCase upto 10 or 20 mM. The essentials: (§1)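 Run by ITC at 37 °C. ODCase stock (60 µM in 50 mM Tris pH 7.5, 20 mM DTT, 40 mM NaCl) was held overnight at room temperature. Final mixture: 60 nM enzyme in degassed 50 mM Tris pH 7.4, 1 mM DTT, with nucleotide varied 0–20 mM. Started by a single 3.4 µL injection of 5 mM OMP. Competitive analysis by rate-equation fit and double-reciprocal plots.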

Experiment [5] concerns the target T1, Orotidine 5'-phosphate decarboxylase (Saccharomyces cerevisiae S288c, UniProt P03962).
T1 sequence (P03962 whole entry): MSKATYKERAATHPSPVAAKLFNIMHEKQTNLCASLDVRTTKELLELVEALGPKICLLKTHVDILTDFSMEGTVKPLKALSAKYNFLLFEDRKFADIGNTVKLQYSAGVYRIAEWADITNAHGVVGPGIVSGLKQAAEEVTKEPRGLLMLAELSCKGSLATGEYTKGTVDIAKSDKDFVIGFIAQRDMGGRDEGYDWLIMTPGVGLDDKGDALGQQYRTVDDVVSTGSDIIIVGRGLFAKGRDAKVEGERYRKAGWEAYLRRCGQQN
The experiment is described as follows: Inhibition of yeast ODCase.

The species named for experiment [6] is Homo sapiens. The experiment is described as follows: Inhibition of human ODCase upto 10 or 20 mM. The essentials: (§2)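 Enzyme was a truncated C-terminal portion of human UMP synthase, expressed in E. coli BL-21 with the His6 tag removed by thrombin. Stock (60 µM) was incubated overnight at 4 °C. Enzyme plus nucleotide ([…]) in 50 mM Tris pH 7.5, 1 mM DTT was followed by ITC at 37 °C. Started by a 5.7 µL injection of 5 mM OMP (20 µM final). Competitive Ki fit.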

For experiment [7], the system named is Methanothermobacter thermautotrophicus. Description: Activity of Methanobacterium thermoautotrophcium ODCase. Summed up: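 Isothermal titration calorimetry at 55 °C. Enzyme stock (20 µM in 50 mM Tris pH 7.5, 20 mM DTT, 40 mM NaCl) was stabilized overnight at room temperature. Assay: 20 nM ODCase in 50 mM Tris pH 7.5, 1 mM DTT, with fixed nucleotide levels (0–20 mM). Started by a single injection of 5 mM OMP (40 µM final). Competitive Ki from rate fitting, checked by double-reciprocal plots.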

Experiment [8] relates to Plasmodium falciparum. The experiment is described as follows: Activity of Plasmodium falciparum ODCase. Summed up:
as §1

For experiment [9], the species on record is Homo sapiens. Description: Activity of human ODCase. The essentials:
as §2

Active and inactive are the calls of the source. The calls are words filed in the database; no cut-off is given here.

On to `Cc1cn([C@H]2C[C@H](O)[C@@H](COP(=O)(O)O)O2)c(=O)[nH]c1=O`, for which the Ki in [1] stood at 3300 µM; in experiment [2] it was 10000 µM; in [3], 8700 µM.
In the same order, the values of `O=c1ccn([C@@H]2O[C@H](COP(=O)(O)O)[C@@H](O)[C@H]2O)c(=O)[nH]1` are 330 µM, 210 µM and 220 µM.
Consider `Nc1ccn([C@@H]2O[C@H](COP(=O)(O)O)[C@@H](O)[C@H]2O)c(=O)n1`, for which, in the experiment with Plasmodium falciparum [4], the result was inactive. Also, the inhibitory constant (Ki) in experiment [1] is 1200 µM; in experiment [3], 1400 µM.
With `O=c1[nH]c(=O)c2ncn([C@@H]3O[C@H](COP(=O)(O)O)[C@@H](O)[C@H]3O)c2[nH]1`, the Ki in experiment [5] came out at 0.4 µM; in experiment [1] it was 130 µM; in experiment [2], 43 µM; in experiment [3], 0.7 µM.
`Nc1ncnc2c1ncn2[C@H]1C[C@H](O)[C@@H](COP(=O)(O)O)O1`: the outcome with Plasmodium falciparum [4] was inactive. The Ki in experiment [1] is greater than 10000 µM; in [3], 7400 µM.
Turning to `Nc1nc2c(ncn2[C@@H]2O[C@H](COP(=O)(O)O)[C@@H](O)[C@H]2O)c(=O)[nH]1`, the result in the experiment filed under Homo sapiens [6] was inactive. The Ki came out at 4200 µM in experiment [1] and 2100 µM in [2].
Consider `Nc1ncnc2c1ncn2[C@@H]1O[C@H](COP(=O)(O)O)[C@@H](O)[C@H]1O`, for which the result in the experiment on Plasmodium falciparum [4] was inactive. Besides, the Ki was 3500 µM in experiment [1] and 4300 µM in experiment [3].
For the compound `O=C(O)c1cc(=O)[nH]c(=O)n1[C@@H]1O[C@H](COP(=O)(O)O)[C@@H](O)[C@H]1O`, the Km in experiment [7] was 4.8 µM; with Plasmodium falciparum [8], 1.3 µM; in the experiment filed under Homo sapiens [9] it was 1.7 µM. In addition, the kcat was found to be 20.7 s⁻¹ in experiment [7], 6.7 s⁻¹ in the experiment on Plasmodium falciparum [8] and 8.1 s⁻¹ in the experiment listed under Homo sapiens [9].

For orientation: Ki means a measure of affinity in units of concentration, obtained from inhibition or displacement. Low readings indicate tighter binding, high ones weaker binding. Broadly, the Km is the substrate concentration at which the rate is half of its maximum. For orientation: kcat means the number of substrate molecules converted per active site and unit of time at saturation.
